Columns and labels:
Format in all cases: cell-based
[1] = system: MDA-MB-231 breast cancer cells; assay: MTT antiproliferative assay, MDA-MB-231; conditions: Homo sapiens, MDA-MB-231, 24 h, read-out: Antiproliferative activity (IC50) MDA-MB-231
Outline: (§1)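 Cells were seeded at 2×10^3 per well and left to adhere for 24 h. Test compound was then added at 0–100 µM final, and cells were incubated for 24 h at 37 °C. MTT was added for 4 h, […]. Absorbance was read at 540 nm and growth compared with untreated cells. IC50 was taken from a dose-response curve.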

[2] = system: MDA-MB-231/ADR breast cancer cells; assay: MTT antiproliferative assay, MDA-MB-231/ADR; conditions: Homo sapiens, MDA-MB-231, 24 h, read-out: Antiproliferative activity (IC50) MDA-MB-231/ADR
Outline: as §1

[3] = MTT cytotoxicity towards normal breast cells; conditions: human, MCF-10A normal breast cells
[4] = system: normal MCF-10A breast cells; assay: MTT cytotoxicity towards normal breast cells; conditions: SI: IC50(MCF-10A)/IC50(MCF-7) or IC50(MCF-10A)/IC50(MDA-MB-231)
[5] = system: MCF-7 breast cancer cells; assay: MTT antiproliferative assay, MCF-7; conditions: Homo sapiens, MCF7, 24 h, read-out: Antiproliferative activity (IC50) MCF-7
Outline: (§2)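 Cells seeded at 2×10^3 per well and left 24 h to adhere, then exposed to test compound (0–100 µM, final) for 24 h at 37 °C. MTT added for 4 h, a second MTT addition followed by overnight incubation, and absorbance read at 540 nm. Growth compared with untreated cells; IC50 derived from dose-response curves.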

[6] = system: MCF-7, MDA-MB-231, MCF-7/ADR and MDA-MB-231/ADR breast cancer cell lines; assay: MTT antiproliferative assay, the four breast cancer cell lines taken together; conditions: Homo sapiens, read-out: IC50 range over the four breast cancer cell lines
Outline: as §2

SMILES | IC50 [1] | IC50 [2] | IC50 at 24 h [3] | Selectivity index (SI) [4] | IC50 [5] | IC50 [6]
C[C@@H]1CC[C@H]2[C@@H](C)C(OC(=O)CCCN3C(=O)C(=NOCc4ccccc4)c4cc(F)ccc43)O[C@@H]3O[C@@]4(C)CC[C@@H]1[C@]32OO4 (stereo partly drawn) [Hybrid 5f, (3R,5aS,6R,8aS,9R,12R,12aR)-3,6,9-trimethyldecahydro-12H-3,12-epoxy[1,2]dioxepino[4,3-i]isochromen-10-yl 4-(3-((benzyloxy)imino)-5-fluoro-2-oxoindolin-1-yl)butanoate] | > 100 µM | > 100 µM | > 100 µM | >5.46 | 18.3 µM | –
COc1ccc2c(c1)C(=NOCc1ccccc1)C(=O)N2CCCC(=O)OC1O[C@@H]2O[C@@]3(C)CC[C@H]4[C@H](C)CC[C@@H]([C@H]1C)[C@@]24OO3 (stereo partly drawn) [Hybrid 5k, (3R,5aS,6R,8aS,9R,12R,12aR)-3,6,9-trimethyldecahydro-12H-3,12-epoxy[1,2]dioxepino[4,3-i]isochromen-10-yl 4-(3-((benzyloxy)imino)-5-methoxy-2-oxoindolin-1-yl)butanoate] | > 100 µM | > 100 µM | – | – | > 100 µM | –
CON=C1C(=O)N(CCCC(=O)OC2O[C@@H]3O[C@@]4(C)CC[C@H]5[C@H](C)CC[C@@H]([C@H]2C)[C@@]35OO4)c2ccc(F)cc21 (stereo partly drawn) [Hybrid 5d, (3R,5aS,6R,8aS,9R,12R,12aR)-3,6,9-trimethyldecahydro-12H-3,12-epoxy[1,2]dioxepino[4,3-i]isochromen-10-yl 4-(3-(methoxyimino)-5-fluoro-2-oxoindolin-1-yl)butanoate] | > 100 µM | > 100 µM | > 100 µM | – | 6.07 µM | –
CON=C1C(=O)N(CCCC(=O)OC2O[C@@H]3O[C@@]4(C)CC[C@H]5[C@H](C)CC[C@@H]([C@H]2C)[C@@]35OO4)c2ccccc21 (stereo partly drawn) [Hybrid 5a, (3R,5aS,6R,8aS,9R,12R,12aR)-3,6,9-trimethyldecahydro-12H-3,12-epoxy[1,2]dioxepino[4,3-i]isochromen-10-yl 4-(3-(methoxyimino)-2-oxoindolin-1-yl)butanoate] | > 100 µM | 52.2 µM | > 100 µM | >5.23 | 19.1 µM | –
CCON=C1C(=O)N(CCCC(=O)OC2O[C@@H]3O[C@@]4(C)CC[C@H]5[C@H](C)CC[C@@H]([C@H]2C)[C@@]35OO4)c2ccc(OC)cc21 (stereo partly drawn) [Hybrid 5j, (3R,5aS,6R,8aS,9R,12R,12aR)-3,6,9-trimethyldecahydro-12H-3,12-epoxy[1,2]dioxepino[4,3-i]isochromen-10-yl 4-(3-(ethoxyimino)-5-methoxy-2-oxoindolin-1-yl)butanoate] | > 100 µM | > 100 µM | – | – | > 100 µM | –
C[C@@H]1CC[C@H]2[C@@H](C)C(OC(=O)CCCN3C(=O)C(=O)c4cc(F)ccc43)O[C@@H]3O[C@@]4(C)CC[C@@H]1[C@]32OO4 (stereo partly drawn) [Hybrid 4b, (3R,5aS,6R,8aS,9R,12R,12aR)-3,6,9-trimethyldecahydro-12H-3,12-epoxy[1,2]dioxepino[4,3-i]isochromen-10-yl 4-(5-fluoro-2,3-dioxoindolin-1-yl)butanoate] | 50 µM | > 100 µM | > 100 µM | >7.62 | 13.1 µM | –
C[C@@H]1CC[C@H]2[C@@H](C)C(=O)O[C@@H]3O[C@@]4(C)CC[C@@H]1[C@]32OO4 [ART, Artemisinin, reference compound] | > 100 µM | > 100 µM | > 100 µM | – | > 100 µM | > 100 µM
Cc1ccc2c(c1)C(=O)C(=O)N2CCCC(=O)OC1O[C@@H]2O[C@@]3(C)CC[C@H]4[C@H](C)CC[C@@H]([C@H]1C)[C@@]24OO3 (stereo partly drawn) [Hybrid 4c, (3R,5aS,6R,8aS,9R,12R,12aR)-3,6,9-trimethyldecahydro-12H-3,12-epoxy[1,2]dioxepino[4,3-i]isochromen-10-yl 4-(5-methyl-2,3-dioxoindolin-1-yl)butanoate] | 32.9 µM | > 100 µM | – | – | > 100 µM | –
C[C@@H]1CC[C@H]2[C@@H](C)C(OC(=O)CCCN3C(=O)C(=O)c4ccccc43)O[C@@H]3O[C@@]4(C)CC[C@@H]1[C@]32OO4 (stereo partly drawn) [Hybrid 4a, (3R,5aS,6R,8aS,9R,12R,12aR)-3,6,9-trimethyldecahydro-12H-3,12-epoxy[1,2]dioxepino[4,3-i]isochromen-10-yl 4-(2,3-dioxoindolin-1-yl)butanoate] | 14.9 µM | 49.6 µM | > 100 µM | >7.33 | 13.6 µM | –
CCON=C1C(=O)N(CCCC(=O)OC2O[C@@H]3O[C@@]4(C)CC[C@H]5[C@H](C)CC[C@@H]([C@H]2C)[C@@]35OO4)c2ccc(F)cc21 (stereo partly drawn) [Hybrid 5e, (3R,5aS,6R,8aS,9R,12R,12aR)-3,6,9-trimethyldecahydro-12H-3,12-epoxy[1,2]dioxepino[4,3-i]isochromen-10-yl 4-(3-(ethoxyimino)-5-fluoro-2-oxoindolin-1-yl)butanoate] | 8.12 µM | > 100 µM | > 100 µM | >6.29 | 15.9 µM | –
CON=C1C(=O)N(CCCC(=O)OC2O[C@@H]3O[C@@]4(C)CC[C@H]5[C@H](C)CC[C@@H]([C@H]2C)[C@@]35OO4)c2ccc(OC)cc21 (stereo partly drawn) [Hybrid 5i, (3R,5aS,6R,8aS,9R,12R,12aR)-3,6,9-trimethyldecahydro-12H-3,12-epoxy[1,2]dioxepino[4,3-i]isochromen-10-yl 4-(5-methoxy-3-(methoxyimino)-2-oxoindolin-1-yl)butanoate] | > 100 µM | > 100 µM | – | – | > 100 µM | –
CCON=C1C(=O)N(CCCC(=O)OC2O[C@@H]3O[C@@]4(C)CC[C@H]5[C@H](C)CC[C@@H]([C@H]2C)[C@@]35OO4)c2ccc(C)cc21 (stereo partly drawn) [Hybrid 5g, (3R,5aS,6R,8aS,9R,12R,12aR)-3,6,9-trimethyldecahydro-12H-3,12-epoxy[1,2]dioxepino[4,3-i]isochromen-10-yl 4-(3-(ethoxyimino)-5-methyl-2-oxoindolin-1-yl)butanoate] | > 100 µM | > 100 µM | – | – | > 100 µM | –
C[C@@H]1CC[C@H]2[C@@H](C)C(OC(=O)CCCN3C(=O)C(=NOCc4ccccc4)c4ccccc43)O[C@@H]3O[C@@]4(C)CC[C@@H]1[C@]32OO4 (stereo partly drawn) [Hybrid 5c, (3R,5aS,6R,8aS,9R,12R,12aR)-3,6,9-trimethyldecahydro-12H-3,12-epoxy[1,2]dioxepino[4,3-i]isochromen-10-yl 4-(3-((benzyloxy)imino)-2-oxoindolin-1-yl)butanoate] | 2.39 µM | 3.95 µM | > 100 µM | – | > 100 µM | –
COc1cccc2c1C(=O)c1c(O)c3c(c(O)c1C2=O)C[C@@](O)(C(=O)CO)C[C@@H]3O[C@H]1C[C@H](N)[C@H](O)[C@H](C)O1 [ADR, Adriamycin, reference compound] | 3.38 µM | > 100 µM | 68.8 µM | 3.64 | 18.9 µM | –
CCON=C1C(=O)N(CCCC(=O)OC2O[C@@H]3O[C@@]4(C)CC[C@H]5[C@H](C)CC[C@@H]([C@H]2C)[C@@]35OO4)c2ccccc21 (stereo partly drawn) [Hybrid 5b, (3R,5aS,6R,8aS,9R,12R,12aR)-3,6,9-trimethyldecahydro-12H-3,12-epoxy[1,2]dioxepino[4,3-i]isochromen-10-yl 4-(3-(ethoxyimino)-2-oxoindolin-1-yl)butanoate] | 15.1 µM | 26.8 µM | > 100 µM | >78.74 | 1.27 µM | –
COc1ccc2c(c1)C(=O)C(=O)N2CCCC(=O)OC1O[C@@H]2O[C@@]3(C)CC[C@H]4[C@H](C)CC[C@@H]([C@H]1C)[C@@]24OO3 (stereo partly drawn) [Hybrid 4d, (3R,5aS,6R,8aS,9R,12R,12aR)-3,6,9-trimethyldecahydro-12H-3,12-epoxy[1,2]dioxepino[4,3-i]isochromen-10-yl 4-(5-methoxy-2,3-dioxoindolin-1-yl)butanoate] | 15.1 µM | 20.1 µM | > 100 µM | >5.52 | 18.1 µM | –
Cc1ccc2c(c1)C(=NOCc1ccccc1)C(=O)N2CCCC(=O)OC1O[C@@H]2O[C@@]3(C)CC[C@H]4[C@H](C)CC[C@@H]([C@H]1C)[C@@]24OO3 (stereo partly drawn) [Hybrid 5h, (3R,5aS,6R,8aS,9R,12R,12aR)-3,6,9-trimethyldecahydro-12H-3,12-epoxy[1,2]dioxepino[4,3-i]isochromen-10-yl 4-(3-((benzyloxy)imino)-5-methyl-2-oxoindolin-1-yl)butanoate] | > 100 µM | > 100 µM | – | – | > 100 µM | –
C[C@H]1[C@@H](O)O[C@@H]2O[C@@]3(C)CC[C@H]4[C@H](C)CC[C@@H]1[C@@]24OO3 [DHA, Dihydroartemisinin, reference compound] | 48.8 µM | 82.8 µM | > 100 µM | >3.53 | 28.3 µM | 14.8 to 82.8 µM

Source: article PMC9926453 (Medicinal Chemistry Research, 2023)
